What was measured:
[1] = Cytotoxicity against human HuH7 cells after 72 hrs by Alamar Blue assay; type: cell-based; settings: Huh-7 cells
[2] = tested on: Bovine viral diarrhea virus 1; test: Antiviral activity against BVDV1; type: functional, organism-based; settings: Bovine viral diarrhea virus isolates and strains
Hepatitis C virus = test: Antiviral activity against HCV genotype 1b infected in human Huh7 cells assessed as inhibition of viral replication by FRET assay; type: functional, organism-based, Hepacivirus hominis; settings: Huh-7
How it was run: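 Replicon potency values are the means of at least two experiments.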

| Structure (SMILES) | CC50 at 72 h [1] [µM] | EC50 [2] [µM] | EC50 (Hepatitis C virus) [µM] |
| --- | --- | --- | --- |
| O=C(Nc1ccc(/C=C/c2ccc(NC(=O)[C@@H]3CCCN3C(=O)Cc3ccccc3)cc2)cc1)[C@@H]1CCCN1C(=O)Cc1ccccc1 | > 10 | > 10 | – |
| O=C(Nc1ccc(/C=C/c2ccc(NC(=O)[C@@H]3C4CC4CN3C(=O)OCc3ccccc3)cc2)cc1)[C@@H]1C2CC2CN1C(=O)OCc1ccccc1 (stereo partly specified) | > 10 | > 10 | 0.089 |
| O=C(Nc1ccc(/C=C/c2ccc(NC(=O)[C@@H]3CCCN3C(=O)Cc3ccccc3)cc2)cc1)[C@@H]1CCCN1 | > 10 | > 10 | 1.39 |
| CC(=O)Nc1ccc(/C=C/c2ccc(NC(=O)[C@@H]3CCCN3C(=O)Cc3ccccc3)cc2)cc1 | > 10 | > 10 | 1.64 |
| Nc1ccc(/C=C/c2ccc(NC(=O)[C@@H]3CCCN3C(=O)Cc3ccccc3)cc2)cc1 | > 10 | > 10 | > 10 |
| C[C@H](NC(=O)Cc1ccccc1)C(=O)Nc1ccc(/C=C/c2ccc(NC(=O)[C@@H]3CCCN3C(=O)Cc3ccccc3)cc2)cc1 | > 10 | > 10 | 0.00257 |
| CC(=O)N[C@@H](C)C(=O)Nc1ccc(/C=C/c2ccc(NC(=O)[C@@H]3CCCN3C(=O)Cc3ccccc3)cc2)cc1 | > 10 | > 10 | 0.153 |
| O=C(Cc1ccccc1)NCC(=O)Nc1ccc(/C=C/c2ccc(NC(=O)[C@@H]3CCCN3C(=O)Cc3ccccc3)cc2)cc1 | > 10 | > 10 | 0.768 |
| C[C@H](NC(=O)OCc1ccccc1)C(=O)Nc1ccc(/C=C/c2ccc(NC(=O)[C@H](C)NC(=O)OCc3ccccc3)cc2)cc1 | > 10 | > 10 | 3.21 |
| C[C@@H](C(=O)Nc1ccc(/C=C/c2ccc(NC(=O)[C@H](C)N(C)C(=O)OCc3ccccc3)cc2)cc1)N(C)C(=O)OCc1ccccc1 | > 10 | > 10 | 0.0731 |
| O=C(Nc1ccc(/C=C/c2ccc(NC(=O)[C@@H]3CCN3C(=O)OCc3ccccc3)cc2)cc1)[C@@H]1CCN1C(=O)OCc1ccccc1 | > 10 | > 10 | 0.058 |
| O=C(Nc1ccc(/C=C/c2ccc(NC(=O)[C@@H]3CCCCN3C(=O)OCc3ccccc3)cc2)cc1)[C@@H]1CCCCN1C(=O)OCc1ccccc1 | > 10 | > 10 | 0.0627 |
| O=C(Nc1ccc(/C=C/c2ccc(NC(=O)[C@@H]3Cc4ccccc4N3C(=O)OCc3ccccc3)cc2)cc1)[C@@H]1Cc2ccccc2N1C(=O)OCc1ccccc1 | > 10 | > 10 | 0.0669 |
| O=C(Nc1ccc(/C=C/c2ccc(NC(=O)[C@@H]3[C@H]4CCC[C@H]4CN3C(=O)OCc3ccccc3)cc2)cc1)[C@@H]1[C@H]2CCC[C@H]2CN1C(=O)OCc1ccccc1 | > 10 | > 10 | 0.12 |
| O=C(Nc1ccc(/C=C/c2ccc(NC(=O)[C@@H]3COCN3C(=O)OCc3ccccc3)cc2)cc1)[C@@H]1COCN1C(=O)OCc1ccccc1 | > 10 | > 10 | 0.00614 |
| O=C(Nc1ccc(/C=C/c2ccc(NC(=O)[C@@H]3C[C@H](O)CN3C(=O)OCc3ccccc3)cc2)cc1)[C@@H]1C[C@H](O)CN1C(=O)OCc1ccccc1 | > 10 | > 10 | 0.0115 |
| CO[C@@H]1C[C@@H](C(=O)Nc2ccc(/C=C/c3ccc(NC(=O)[C@@H]4C[C@@H](OC)CN4C(=O)OCc4ccccc4)cc3)cc2)N(C(=O)OCc2ccccc2)C1 | > 10 | > 10 | < 0.005 |
| CCO[C@@H]1C[C@@H](C(=O)Nc2ccc(/C=C/c3ccc(NC(=O)[C@@H]4C[C@@H](OCC)CN4C(=O)OCc4ccccc4)cc3)cc2)N(C(=O)OCc2ccccc2)C1 | > 10 | > 10 | 0.038 |
| CO[C@H]1C[C@@H](C(=O)Nc2ccc(/C=C/c3ccc(NC(=O)[C@@H]4C[C@H](OC)CN4C(=O)OCc4ccccc4)cc3)cc2)N(C(=O)OCc2ccccc2)C1 | > 10 | > 10 | < 0.005 |
